We go through five compounds from PMC4833523 (Bioorganic & medicinal chemistry letters, 2016).

Structures are written as SMILES.

A short description of series [1]: Rat microsomal intrinsic clearance / predicted hepatic clearance. It counts as in vitro ADME. Conditions: predicted hepatic clearance from rat microsomal intrinsic clearance.
Series [2] can be described thus: Rat IV PBL. Conditions: compared to 4. It counts as in vivo.
Series [3] in a line: Human microsomal intrinsic clearance / predicted hepatic clearance. The class given is in vitro ADME. The following applies: compared to 4.
A short description of series [4]: Rat brain homogenate binding. It counts as in vitro ADME. The following applies: compared to 4.
In series [5] the target is human mGlu1 (Homo sapiens, UniProt Q13255). The experiment in a line: Calcium mobilization mGlu1 PAM assay. It counts as cell-based. A digest of the protocol: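 Calcium mobilization read-out on human mGlu1. Test compounds were first triaged in a 10 μM single-point screen with an EC20 concentration of glutamate. Those selected then got full concentration-response curves. Values are the average of three independent experiments, each run in triplicate.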
human mGlu1, sequence (Q13255 19-1194): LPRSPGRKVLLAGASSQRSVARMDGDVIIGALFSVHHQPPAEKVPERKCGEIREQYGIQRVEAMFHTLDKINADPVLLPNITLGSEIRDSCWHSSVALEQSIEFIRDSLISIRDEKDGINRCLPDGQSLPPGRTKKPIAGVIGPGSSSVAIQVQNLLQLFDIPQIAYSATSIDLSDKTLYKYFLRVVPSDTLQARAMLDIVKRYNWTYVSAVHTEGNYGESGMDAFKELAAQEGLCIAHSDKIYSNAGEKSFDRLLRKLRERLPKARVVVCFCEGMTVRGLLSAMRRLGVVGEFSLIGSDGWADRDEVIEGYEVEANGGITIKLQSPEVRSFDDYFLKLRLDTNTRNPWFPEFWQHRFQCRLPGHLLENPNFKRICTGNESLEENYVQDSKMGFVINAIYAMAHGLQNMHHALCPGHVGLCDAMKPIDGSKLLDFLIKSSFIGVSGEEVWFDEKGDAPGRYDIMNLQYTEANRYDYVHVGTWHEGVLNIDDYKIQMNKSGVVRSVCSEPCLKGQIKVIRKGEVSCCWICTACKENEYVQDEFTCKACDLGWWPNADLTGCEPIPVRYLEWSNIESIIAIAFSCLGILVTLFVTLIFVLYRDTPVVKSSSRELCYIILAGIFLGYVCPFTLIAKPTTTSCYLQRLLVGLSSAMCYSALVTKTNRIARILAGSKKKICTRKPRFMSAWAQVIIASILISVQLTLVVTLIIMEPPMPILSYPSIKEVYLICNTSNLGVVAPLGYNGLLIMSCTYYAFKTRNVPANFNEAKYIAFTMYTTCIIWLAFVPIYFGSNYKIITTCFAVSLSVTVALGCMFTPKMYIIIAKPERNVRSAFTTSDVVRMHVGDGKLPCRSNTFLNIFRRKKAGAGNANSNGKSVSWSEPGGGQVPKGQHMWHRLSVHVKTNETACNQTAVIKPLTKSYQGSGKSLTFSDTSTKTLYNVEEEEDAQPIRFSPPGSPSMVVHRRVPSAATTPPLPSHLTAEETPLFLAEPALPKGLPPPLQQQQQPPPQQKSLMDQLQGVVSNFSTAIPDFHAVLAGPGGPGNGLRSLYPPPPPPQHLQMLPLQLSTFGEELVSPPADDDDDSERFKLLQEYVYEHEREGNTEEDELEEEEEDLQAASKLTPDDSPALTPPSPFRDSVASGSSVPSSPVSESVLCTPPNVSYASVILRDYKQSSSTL

Consider `N#Cc1csc(NC(=O)C2c3ccccc3Oc3ccccc32)n1` [9a], for which the “Rat CLhep” value in series [1] is on record as 62.2 mL/min/kg. The “fold improvement in Kp (CNS exposure) over 4” value in series [2] is recorded as ~ 4 fold. The “reduction of human microsomal intrinsic clearance” value in series [3] is ~ 50%. Besides, the “enhancement of free drug in brain” value in series [4] is reported as over 10 fold. Consider `CC(C)c1csc(NC(=O)C2c3ccccc3Oc3ccccc32)n1` [9b], for which, in series [1], the “Rat CLhep” value is on record as 64 mL/min/kg. Also, the “fold improvement in Kp (CNS exposure) over 4” value in series [2] is reported as ~ 3 fold. On to `O=C(Nc1nc2ccccc2s1)C1c2ccccc2Oc2ccccc21` [9f], for which the “fold increase in potency on replacing thiazole 9e” value in series [5] (9f versus 9e) is recorded as about 3 fold. As for `Cc1nc(NC(=O)C2c3ccccc3Oc3ccccc32)sc1C` [9g], the “mGlu1 PAM activity in words” value in series [5] was “weak PAM activity”.

As for `O=C(Nc1ccccn1)C1c2ccccc2Oc2ccccc21` [9h], the “mGlu1 PAM activity in words” value in series [5] is “moderate activity”.
